# Compounds with a hit are over-represented: about 3.7% of the library has one in this group of screens.
# KCNK9 block: human KCNK9 channel inhibition; Q9NPC2; HEK293 KCNK9, FluxOR thallium flux fluorescence; active compounds read low; B-score at 10 µM; 1.2% of 310,000 active;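 active = ratio B-score over 3 SD below the library mean, with starting fluorescence within 5 SD of its mean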;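 also: negative B-score means less thallium flux so channel inhibition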
# KCNQ1 act: potentiators or activators of human KCNQ1 potassium channel | P51787 | CHO-K1 KCNQ1, thallium flux FluxOR fluorescence; active compounds read high | B-score at 10 µM | 0.35% of 310,000 active | AID 2648;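 active = fluorescence ratio B-score, a plate-corrected score, at least three library SD, with initial intensity B-score within 5 SD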
#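 System: CHO-K1 cells stably expressing KCNQ1 / Medium: assay buffer for compound exposure, DMSO matched across wells / Reagent: thallium- and potassium-containing depolarizing buffer / Compound: one concentration, matched DMSO / Incubation: 20 min compound pretreatment at room temperature / Measured by: kinetic FluxOR fluorescence, 10 s baseline plus 110 s post-stimulus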
# hERG rescue: shields human hERG channel from block by proarrhythmic agents; CHO-hERG, FluxOR thallium flux, dofetilide IC70 present; activation (rescue from dofetilide block), less the hit threshold, % at 10 µM; 0.51% of 310,000 active; AID 1511;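 active = activation above the mean of controls blocked by dofetilide plus 5 SD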;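 also: thallium influx through hERG after potassium depolarization seen as dye fluorescence rise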
# KCNK3 inh: human KCNK3 channel inhibition, primary screen. O14649. CHO-KCNK3 thallium flux, FluxOR fluorescence; active compounds read low. B-score at 10 µM. 0.84% of 340,000 active. AID 602410;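 active = B-score under library mean minus 4 SD, starting fluorescence ratio at most library mean plus 5 SD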;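 also: more negative B-score means stronger inhibition of thallium flux through KCNK3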
# Kir21 block: inhibitors of mouse Kir2.1 inward-rectifier potassium channel | HEK293-Kir2.1, FluxOR thallium flux fluorescence; active compounds read low | B-score at 10 µM | 0.85% of 310,000 active | P35561;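 active = fluorescence ratio B-score at or below minus 3 SD of library scores, with starting-brightness B-score within 2 SD, cut at about -4.2 in these data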;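 also: channel flux triggered by added potassium and thallium sulfate stimulus; B-score of peak minus minimum fluorescence over baseline after thallium stimulus; more negative B-score means stronger Kir2.1 block with less thallium influx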
# Target sequence (P35561 whole entry, looked up): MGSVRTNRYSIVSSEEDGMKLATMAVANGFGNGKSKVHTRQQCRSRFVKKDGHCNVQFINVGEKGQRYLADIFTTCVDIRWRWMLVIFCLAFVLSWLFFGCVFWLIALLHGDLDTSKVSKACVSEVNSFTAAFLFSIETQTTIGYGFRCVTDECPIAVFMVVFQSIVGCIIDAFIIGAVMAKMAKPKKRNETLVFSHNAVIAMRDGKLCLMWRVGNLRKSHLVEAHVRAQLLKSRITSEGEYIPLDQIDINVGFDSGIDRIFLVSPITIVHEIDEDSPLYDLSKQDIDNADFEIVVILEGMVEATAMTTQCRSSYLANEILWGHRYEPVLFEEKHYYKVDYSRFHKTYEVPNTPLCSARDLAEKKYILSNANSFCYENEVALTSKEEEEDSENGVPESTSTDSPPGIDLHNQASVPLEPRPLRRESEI
# KCNQ1 block: human KCNQ1 channel inhibition; 1.3% of 310,000 active; CHO-K1 KCNQ1, FluxOR thallium flux fluorescence; active compounds read high; B-score at 10 µM; AID 2642;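 active = compounds whose thallium flux B-score, printed positive for inhibition, exceeds three library SD while starting fluorescence stays within three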;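 also: channel opened by potassium depolarization with thallium stimulus after 20 min compound exposure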
# KCNK9 inh conf: confirmation of human KCNK9 potassium channel inhibitors. shares compounds with KCNK9 block. HEK293 KCNK9 cells, FluxOR thallium flux fluorescence. inhibition, % at 10 µM. 43% of 4,900 active. AID 492992;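 active = thallium signal inhibited by more than 5 SD of the compound-free buffer control wells, on both duplicate plates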;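 also: 0% = assay buffer control wells without compound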
# Kir21 sel: selectivity of KCNK9 modulators against mouse Kir2.1; shares compounds with KCNK9 block; 4% of 4,900 active; inhibition, % at 10 µM; Kir2.1 cells, FluxOR thallium flux fluorescence;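 active = thallium signal drop more than 5 SD beyond the mean of the no-compound control wells, seen in both duplicate plates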;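 also: signal is fluorescence rise after thallium addition divided by baseline fluorescence; plate controls were assay buffer only for no effect and full block by chlorpromazine control for full effect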
# KCNK9 uninduced: second counter-screen for KCNK9 modulators: effect in non-induced cells; shares compounds with KCNK9 block; non-induced KCNK9-HEK293, FluxOR thallium flux; inhibition, % at 10 µM; 40% of 4,900 active; AID 492997;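 active = thallium signal drop beyond 5 SD of the untreated control mean, on both duplicate plates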;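 also: plate controls were buffer only IC0 wells for no effect and SID17386958 at its maximal inhibitory level for full effect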
# An asterisk follows results filed as active; i = inactive; nt = no result shown.
SMILES,KCNK9 block,KCNQ1 act,hERG rescue,KCNK3 inh,Kir21 block,KCNQ1 block,KCNK9 inh conf,Kir21 sel,KCNK9 uninduced
c1ccc(CCCN2CCN(CCOC(c3ccccc3)c3ccccc3)CC2)cc1,i,i,-17.5,i,-2.24,i,i,i,i
Oc1cc2c(cc1CN1CCN(c3ccc(F)cc3)CC1)OCO2,i,i,-9.4,i,0.21,i,nt,nt,nt
COc1ccccc1CN1CCCC(C(=O)c2ccccc2SC)C1 (centres undefined),i,i,-6.5,i,-0.04,i,i,i,i
O=C(O)c1cccc2c1NC(c1cccc([N+](=O)[O-])c1)C1CC(Sc3ccccc3[N+](=O)[O-])C(Cl)C21 (centres undefined),i,16*,-3.1,i,0.11,i,i,i,i
CCN(CC)P(=O)(c1nccn1C)N(CC)CC,i,i,-8.4,i,-0.38,i,nt,nt,nt
CCOc1ccccc1CN1CCCC(C(=O)c2cc(F)ccc2F)C1 (centres undefined),i,i,-1.2,i,-0.09,i,i,i,i
COc1ccccc1OCCCn1cc(C(=O)c2ccco2)c2ccccc21,-9.76*,i,-10.1,i,-0.15,i,32.0%*,i,i
FC(F)(F)c1ccc2c(c1)N(CCCN1CCN(CCCl)CC1)c1ccccc1S2,i,i,-14.1,i,-0.52,i,i,i,i
Cc1ccc(-c2cc(-c3ccccc3)cc(-c3ccccc3)[n+]2-c2ccc(C(=O)O)cc2)cc1,i,i,-3.5,i,1.07,i,nt,nt,nt
O=C(c1ccc(-c2ccccc2)c(F)c1)C1CCCN(CCO)C1 (centres undefined),i,i,-12.6,i,-1.84,i,nt,nt,nt
O=C(CCc1nnc2ccc(NCc3ccccc3Cl)nn12)N1CCC2(CC1)OCCO2,i,i,-7.9,i,0.83,i,nt,nt,nt
CCCCCCCn1c(=O)c(C(=O)Nc2cnccn2)c(O)c2ccccc21,i,i,-15.2,i,-1.71,i,nt,nt,nt
Cc1ccc(-c2cc(-c3ccccc3)cc(-c3ccccc3)[n+]2-c2ccccc2)cc1,-9.24*,i,-46.1,i,-9.68*,i,75.0%*,79.0%*,33.5%*
COCc1ccc(CN2CCCC(C(=O)c3sccc3C)C2)o1 (centres undefined),i,i,-6.5,i,0.11,i,i,i,i
C[N+]1(C)C2CC(OC(=O)[C@H](CO)c3ccccc3)CC1C1OC12 (some centres undefined),nt,nt,nt,i,nt,nt,nt,nt,nt
CC(=NCCC(c1ccccc1)c1ccccc1)c1c(O)n(C)c(=O)n(C)c1=O,i,i,-18.4,i,-0.24,i,nt,nt,nt
Cc1ccc(OCC(=O)N2CCCC(N3CCN(c4ccc(F)cc4)CC3)C2)cc1 (centres undefined),i,i,-14.7,i,1.01,i,nt,nt,nt
Fc1ccc(CN2CCN(c3ccc(Cl)cc3)CC2)cc1,i,i,-6.2,i,-0.07,i,nt,nt,nt
O=C(c1ccccc1)C1NC1c1ccccc1 (centres undefined),i,i,-13.8,i,-0.51,i,nt,nt,nt
COC(=O)C1=C(c2ccc(F)cc2F)C[C@@H]2CC[C@H]1N2C(=O)NCc1ccc(C(F)(F)F)cc1,nt,nt,nt,i,nt,nt,nt,nt,nt
COc1cccc(-n2c(C)nc3ccccc3c2=O)c1,i,i,0.1,i,-1.15,i,nt,nt,nt
CCCCC(C)C(OC(=O)CC(CC(=O)O)C(=O)O)C(CC(C)CC(O)CCCCC(O)CC(O)C(C)N)OC(=O)CC(CC(=O)O)C(=O)O (centres undefined),nt,nt,nt,i,nt,nt,nt,nt,nt
CSc1ccc(CN2CCN(c3ccccc3C)CC2)cc1,i,i,-9.8,i,-1.5,i,i,i,i
Cc1ccc(-c2cc(-c3ccc(C)cc3)[n+](C)o2)cc1,i,i,-23.6,i,2.32,i,nt,nt,nt
CCOc1ccc(-c2c(C)n(-c3ccc(OCC)cc3)c3[n+]2CCCCC3)cc1,-10.4*,i,-17.8,i,-10.2*,9*,43.5%*,33.0%*,i
SMILES,KCNK9 block,KCNQ1 act,hERG rescue,KCNK3 inh,Kir21 block,KCNQ1 block,KCNK9 inh conf,Kir21 sel,KCNK9 uninduced
COc1ccccc1OCC(=O)Nc1ccc(Cl)cc1C(=O)c1ccccc1,i,i,-3.9,i,-0.3,i,nt,nt,nt
S=P(NCCSCc1ccccc1)(N1CC1)N1CC1,nt,nt,nt,i,nt,nt,nt,nt,nt
O=[N+]([O-])c1oc2ccc3ccccc3c2c1CCO,nt,nt,nt,i,nt,nt,nt,nt,nt
Cc1cc(N(CCCl)CCCl)ccc1C=NNC(=O)Cc1cc(=O)oc2cc(O)ccc12,nt,nt,nt,i,nt,nt,nt,nt,nt
O=c1c(C=NCc2cccs2)c(O)n(C2CCCCC2)c(=O)n1C1CCCCC1,i,i,-7.0,i,0.35,i,i,i,i
Cc1cccc(OP(=O)(Nc2cccnc2)Oc2cccc(C)c2)c1,i,i,-12.3,i,1.22,i,nt,nt,nt
Cc1ccc(-c2cc(-c3ccc(C)cc3)[n+](-c3ccccc3)c(-c3ccc(C)cc3)c2)cc1,-19.5*,i,-39.2,-17.8*,-12.2*,9*,76.0%*,84.0%*,i
O=C(O)c1ccc(-[n+]2c(-c3ccccc3)cc(-c3ccccc3)cc2-c2ccccc2)cc1,i,i,-1.6,i,-0.64,i,nt,nt,nt
COc1ccccc1OCC(=O)N1CCCC(N2CCN(c3ccc(F)cc3)CC2)C1 (centres undefined),i,i,-3.5,i,-1.84,i,i,i,i
CN1CCc2cc3c(cc2C1)OCO3,nt,nt,nt,i,nt,nt,nt,nt,nt
C/C(=N\N1CCCCCC1)c1c(O)n(C)c(=O)n(C)c1=O,i,i,-7.2,nt,-0.35,i,nt,nt,nt
COc1ccc(NP(=O)(Oc2cccc(C)c2)Oc2cccc(C)c2)cc1OC,i,i,-12.2,i,1.04,i,nt,nt,nt
Cc1cccc(CN2CCN(c3ccc(Cl)cc3)CC2)c1,i,i,-21.0,i,-1.86,i,i,i,i
CCC(=O)N1N=C2C3CCN(CC3)C2C1c1ccc(C)cc1 (centres undefined),i,i,-6.3,i,-0.53,i,nt,nt,nt
CN1CCN(c2ncnc3c2cnn3C)CC1,i,i,-5.4,i,-1.29,i,nt,nt,nt
